Laboratory results published in ChEMBL document CHEMBL1147807, “Identification of 2-acylaminothiophene-3-carboxamides as potent inhibitors of FLT3” (Bioorg Med Chem Lett, 2006).

Experiments:
[1] = target: Tyrosine-protein kinase ABL2 (Homo sapiens) (UniProt P42684); experiment: Inhibition of human Arg kinase at 3 uM in presence of 10 uM ATP
How it was run: (§1)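 Selectivity panel run at a single compound concentration of 3 µM with 10 µM ATP. Read-out is % inhibition of each kinase. Values are averages of duplicate experiments.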

[2] = target: Mitogen-activated protein kinase 10 (Homo sapiens) (UniProt P53779); experiment: Inhibition of human JNK3 at 3 uM in presence of 10 uM ATP; how it was run: as §1
Chain of Mitogen-activated protein kinase 10 (Homo sapiens) (P53779 whole entry): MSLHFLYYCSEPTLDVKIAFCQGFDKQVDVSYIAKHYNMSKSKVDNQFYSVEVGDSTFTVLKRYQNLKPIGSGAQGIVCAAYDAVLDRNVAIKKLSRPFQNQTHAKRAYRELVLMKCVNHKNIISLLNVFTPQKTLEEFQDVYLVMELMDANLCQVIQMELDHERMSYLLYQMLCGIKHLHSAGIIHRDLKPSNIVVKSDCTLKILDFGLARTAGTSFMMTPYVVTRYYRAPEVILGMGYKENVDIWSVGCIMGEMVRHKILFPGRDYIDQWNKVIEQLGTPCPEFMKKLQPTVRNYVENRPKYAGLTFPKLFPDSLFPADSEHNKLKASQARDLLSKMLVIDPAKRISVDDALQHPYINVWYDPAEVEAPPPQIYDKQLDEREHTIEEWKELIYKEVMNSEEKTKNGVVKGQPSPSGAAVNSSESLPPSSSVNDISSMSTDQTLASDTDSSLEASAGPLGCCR

Rattus norvegicus = organism: Rattus norvegicus; experiment: Inhibition of rat AMPK at 3 uM in presence of 10 uM ATP; how it was run: as §1
[3] = target: Tyrosine-protein kinase receptor UFO (Homo sapiens) (UniProt P30530); experiment: Inhibition of human Axl kinase at 3 uM in presence of 10 uM ATP; how it was run: as §1
Chain of Tyrosine-protein kinase receptor UFO (Homo sapiens) (P30530 whole entry): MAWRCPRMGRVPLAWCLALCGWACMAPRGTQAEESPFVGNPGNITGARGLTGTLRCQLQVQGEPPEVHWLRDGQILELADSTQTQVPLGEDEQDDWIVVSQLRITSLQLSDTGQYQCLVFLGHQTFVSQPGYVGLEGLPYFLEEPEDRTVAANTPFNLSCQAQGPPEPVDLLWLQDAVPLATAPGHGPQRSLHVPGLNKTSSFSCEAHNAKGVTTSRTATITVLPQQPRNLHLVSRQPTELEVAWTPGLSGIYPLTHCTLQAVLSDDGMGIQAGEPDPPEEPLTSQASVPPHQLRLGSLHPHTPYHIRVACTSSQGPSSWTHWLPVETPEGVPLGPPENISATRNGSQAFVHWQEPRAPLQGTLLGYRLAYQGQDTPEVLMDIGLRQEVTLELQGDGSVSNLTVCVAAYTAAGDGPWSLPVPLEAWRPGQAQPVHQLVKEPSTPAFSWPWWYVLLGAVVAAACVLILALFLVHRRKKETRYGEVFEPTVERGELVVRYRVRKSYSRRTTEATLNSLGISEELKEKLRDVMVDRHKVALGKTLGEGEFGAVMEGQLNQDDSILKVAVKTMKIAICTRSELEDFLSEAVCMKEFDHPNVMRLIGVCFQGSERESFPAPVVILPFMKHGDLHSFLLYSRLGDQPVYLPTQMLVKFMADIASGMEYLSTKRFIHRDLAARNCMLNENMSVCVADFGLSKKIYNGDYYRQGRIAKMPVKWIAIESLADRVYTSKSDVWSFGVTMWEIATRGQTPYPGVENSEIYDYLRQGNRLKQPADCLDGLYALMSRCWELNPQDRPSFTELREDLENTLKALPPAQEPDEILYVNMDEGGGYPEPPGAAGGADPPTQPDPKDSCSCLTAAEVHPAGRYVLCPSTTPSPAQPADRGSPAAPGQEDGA

[4] = target: Hepatocyte growth factor receptor (Homo sapiens) (UniProt P08581); experiment: Inhibition of human Met at 3 uM in presence of 10 uM ATP; how it was run: as §1
[5] = target: Tyrosine-protein kinase Fyn (Homo sapiens) (UniProt P06241); experiment: Inhibition of human Fyn at 3 uM in presence of 10 uM ATP; how it was run: as §1
Chain of Tyrosine-protein kinase Fyn (Homo sapiens) (P06241 2-537 limits assumed): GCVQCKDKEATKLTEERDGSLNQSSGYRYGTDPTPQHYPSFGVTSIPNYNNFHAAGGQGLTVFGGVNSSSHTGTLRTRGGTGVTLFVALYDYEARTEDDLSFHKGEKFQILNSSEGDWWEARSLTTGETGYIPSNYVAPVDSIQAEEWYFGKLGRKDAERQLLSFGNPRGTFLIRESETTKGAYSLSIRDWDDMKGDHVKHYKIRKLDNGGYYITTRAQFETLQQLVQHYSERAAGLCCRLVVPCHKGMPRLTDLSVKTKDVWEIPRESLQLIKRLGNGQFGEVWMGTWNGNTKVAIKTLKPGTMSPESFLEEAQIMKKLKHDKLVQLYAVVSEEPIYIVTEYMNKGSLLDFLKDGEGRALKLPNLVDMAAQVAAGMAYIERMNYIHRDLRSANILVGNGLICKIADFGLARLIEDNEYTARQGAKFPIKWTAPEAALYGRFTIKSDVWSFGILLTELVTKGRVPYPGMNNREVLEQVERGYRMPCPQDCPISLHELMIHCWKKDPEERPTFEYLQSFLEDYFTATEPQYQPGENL

[6] = target: Tyrosine-protein kinase ABL1 (Homo sapiens) (UniProt P00519); experiment: Inhibition of human Abl kinase at 3 uM in presence of 10 uM ATP; how it was run: as §1
Chain of Tyrosine-protein kinase ABL1 (Homo sapiens) (P00519 whole entry): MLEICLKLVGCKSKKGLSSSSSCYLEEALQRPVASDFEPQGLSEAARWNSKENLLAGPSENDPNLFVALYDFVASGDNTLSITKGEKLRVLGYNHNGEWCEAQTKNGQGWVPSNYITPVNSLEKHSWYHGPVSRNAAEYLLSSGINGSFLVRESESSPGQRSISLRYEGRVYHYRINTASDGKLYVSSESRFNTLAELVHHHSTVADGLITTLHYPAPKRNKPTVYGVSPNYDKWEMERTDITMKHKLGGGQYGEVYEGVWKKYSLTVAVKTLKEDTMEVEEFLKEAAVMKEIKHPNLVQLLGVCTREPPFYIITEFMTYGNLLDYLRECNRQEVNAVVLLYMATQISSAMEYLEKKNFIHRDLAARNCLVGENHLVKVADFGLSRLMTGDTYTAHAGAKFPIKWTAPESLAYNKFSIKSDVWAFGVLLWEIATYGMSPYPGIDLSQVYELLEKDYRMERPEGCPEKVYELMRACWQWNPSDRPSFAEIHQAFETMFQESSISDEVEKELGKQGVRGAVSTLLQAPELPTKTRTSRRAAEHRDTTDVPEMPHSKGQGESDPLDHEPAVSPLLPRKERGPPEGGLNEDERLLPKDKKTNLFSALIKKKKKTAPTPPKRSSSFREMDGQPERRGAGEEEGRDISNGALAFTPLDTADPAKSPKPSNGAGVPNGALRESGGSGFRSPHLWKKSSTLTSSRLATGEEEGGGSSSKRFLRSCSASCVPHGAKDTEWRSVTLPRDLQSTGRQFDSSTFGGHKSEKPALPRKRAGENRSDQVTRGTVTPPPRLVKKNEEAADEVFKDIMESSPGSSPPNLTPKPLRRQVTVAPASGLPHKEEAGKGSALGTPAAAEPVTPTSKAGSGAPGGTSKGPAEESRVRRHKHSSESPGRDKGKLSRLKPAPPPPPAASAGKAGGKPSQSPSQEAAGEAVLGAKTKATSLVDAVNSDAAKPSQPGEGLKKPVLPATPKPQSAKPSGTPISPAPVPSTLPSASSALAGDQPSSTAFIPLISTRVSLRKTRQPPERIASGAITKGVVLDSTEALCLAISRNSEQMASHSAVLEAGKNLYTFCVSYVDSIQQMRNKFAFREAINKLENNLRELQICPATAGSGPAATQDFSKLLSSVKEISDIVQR

[7] = target: T1, Receptor-type tyrosine-protein kinase FLT3 (Homo sapiens, UniProt P36888); experiment: Inhibition of FLT3
T1 sequence (P36888 whole entry): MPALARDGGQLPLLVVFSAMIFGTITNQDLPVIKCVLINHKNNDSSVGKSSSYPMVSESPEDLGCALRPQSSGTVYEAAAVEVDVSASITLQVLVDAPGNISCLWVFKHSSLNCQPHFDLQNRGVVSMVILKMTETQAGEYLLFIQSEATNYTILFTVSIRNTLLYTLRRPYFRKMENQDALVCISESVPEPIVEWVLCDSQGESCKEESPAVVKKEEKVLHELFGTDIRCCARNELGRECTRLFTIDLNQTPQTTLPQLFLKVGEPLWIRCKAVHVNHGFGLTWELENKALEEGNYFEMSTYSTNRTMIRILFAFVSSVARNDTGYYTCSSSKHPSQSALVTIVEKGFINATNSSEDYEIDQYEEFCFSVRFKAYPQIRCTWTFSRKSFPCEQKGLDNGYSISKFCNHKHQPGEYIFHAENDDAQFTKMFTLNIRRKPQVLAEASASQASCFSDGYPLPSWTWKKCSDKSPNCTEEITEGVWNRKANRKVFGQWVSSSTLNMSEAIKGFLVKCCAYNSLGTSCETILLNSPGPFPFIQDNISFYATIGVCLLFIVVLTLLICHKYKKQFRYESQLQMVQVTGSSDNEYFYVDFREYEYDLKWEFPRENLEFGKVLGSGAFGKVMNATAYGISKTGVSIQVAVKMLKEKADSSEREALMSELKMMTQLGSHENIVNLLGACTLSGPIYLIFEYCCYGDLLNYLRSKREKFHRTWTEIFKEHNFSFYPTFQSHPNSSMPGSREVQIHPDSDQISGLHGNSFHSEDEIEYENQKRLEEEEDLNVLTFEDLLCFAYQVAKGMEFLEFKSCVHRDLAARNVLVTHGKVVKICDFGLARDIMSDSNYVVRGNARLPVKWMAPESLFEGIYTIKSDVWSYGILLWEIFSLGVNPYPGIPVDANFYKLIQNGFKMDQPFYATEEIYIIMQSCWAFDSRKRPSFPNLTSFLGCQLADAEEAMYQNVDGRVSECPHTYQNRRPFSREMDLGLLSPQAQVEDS

[8] = target: Ribosomal protein S6 kinase alpha-1 (Homo sapiens) (UniProt Q15418); experiment: Inhibition of human Rsk1 at 3 uM in presence of 10 uM ATP; how it was run: as §1
Chain of Ribosomal protein S6 kinase alpha-1 (Homo sapiens) (Q15418 whole entry): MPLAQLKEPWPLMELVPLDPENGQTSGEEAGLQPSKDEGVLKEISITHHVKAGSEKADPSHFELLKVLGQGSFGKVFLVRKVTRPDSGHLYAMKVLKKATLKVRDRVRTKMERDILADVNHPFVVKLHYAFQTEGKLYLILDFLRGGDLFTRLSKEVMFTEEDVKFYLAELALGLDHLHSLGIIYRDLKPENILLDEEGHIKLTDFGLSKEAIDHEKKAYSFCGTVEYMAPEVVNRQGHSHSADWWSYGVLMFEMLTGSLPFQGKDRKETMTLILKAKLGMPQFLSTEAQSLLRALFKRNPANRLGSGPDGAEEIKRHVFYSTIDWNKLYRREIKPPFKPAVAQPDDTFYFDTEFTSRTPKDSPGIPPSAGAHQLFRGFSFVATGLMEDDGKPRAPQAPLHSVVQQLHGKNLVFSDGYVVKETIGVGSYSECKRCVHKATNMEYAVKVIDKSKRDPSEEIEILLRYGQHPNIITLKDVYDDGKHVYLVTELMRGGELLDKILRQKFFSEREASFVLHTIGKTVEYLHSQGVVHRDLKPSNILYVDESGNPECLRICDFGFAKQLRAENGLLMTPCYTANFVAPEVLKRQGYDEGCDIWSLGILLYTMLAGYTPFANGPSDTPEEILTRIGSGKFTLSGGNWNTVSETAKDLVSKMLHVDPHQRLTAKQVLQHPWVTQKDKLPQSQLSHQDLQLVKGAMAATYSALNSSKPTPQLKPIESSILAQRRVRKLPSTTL

[9] = target: T2, Cytoplasmic tyrosine-protein kinase BMX (Homo sapiens) (UniProt P51813); experiment: Inhibition of human Bmx kinase at 3 uM in presence of 10 uM ATP; how it was run: as §1
T2 sequence (whole entry): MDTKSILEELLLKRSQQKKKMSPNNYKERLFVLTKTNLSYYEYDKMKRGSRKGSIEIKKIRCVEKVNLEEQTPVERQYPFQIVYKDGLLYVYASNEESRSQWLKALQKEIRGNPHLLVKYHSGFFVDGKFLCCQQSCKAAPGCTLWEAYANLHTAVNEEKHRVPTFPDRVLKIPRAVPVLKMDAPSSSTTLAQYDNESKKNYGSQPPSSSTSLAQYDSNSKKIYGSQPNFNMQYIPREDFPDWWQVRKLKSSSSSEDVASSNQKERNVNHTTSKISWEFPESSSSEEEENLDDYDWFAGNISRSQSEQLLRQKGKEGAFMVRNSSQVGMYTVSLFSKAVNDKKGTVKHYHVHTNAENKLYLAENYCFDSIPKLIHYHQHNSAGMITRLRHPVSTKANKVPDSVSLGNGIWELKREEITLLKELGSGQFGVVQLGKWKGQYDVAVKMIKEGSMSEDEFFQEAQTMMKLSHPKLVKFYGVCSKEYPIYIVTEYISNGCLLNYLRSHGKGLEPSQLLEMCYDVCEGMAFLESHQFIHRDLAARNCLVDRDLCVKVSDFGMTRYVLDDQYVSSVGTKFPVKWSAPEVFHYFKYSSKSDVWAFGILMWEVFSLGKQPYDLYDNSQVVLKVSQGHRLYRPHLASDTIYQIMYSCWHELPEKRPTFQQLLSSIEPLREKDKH

Chain of Tyrosine-protein kinase ABL2 (Homo sapiens) (P42684 whole entry): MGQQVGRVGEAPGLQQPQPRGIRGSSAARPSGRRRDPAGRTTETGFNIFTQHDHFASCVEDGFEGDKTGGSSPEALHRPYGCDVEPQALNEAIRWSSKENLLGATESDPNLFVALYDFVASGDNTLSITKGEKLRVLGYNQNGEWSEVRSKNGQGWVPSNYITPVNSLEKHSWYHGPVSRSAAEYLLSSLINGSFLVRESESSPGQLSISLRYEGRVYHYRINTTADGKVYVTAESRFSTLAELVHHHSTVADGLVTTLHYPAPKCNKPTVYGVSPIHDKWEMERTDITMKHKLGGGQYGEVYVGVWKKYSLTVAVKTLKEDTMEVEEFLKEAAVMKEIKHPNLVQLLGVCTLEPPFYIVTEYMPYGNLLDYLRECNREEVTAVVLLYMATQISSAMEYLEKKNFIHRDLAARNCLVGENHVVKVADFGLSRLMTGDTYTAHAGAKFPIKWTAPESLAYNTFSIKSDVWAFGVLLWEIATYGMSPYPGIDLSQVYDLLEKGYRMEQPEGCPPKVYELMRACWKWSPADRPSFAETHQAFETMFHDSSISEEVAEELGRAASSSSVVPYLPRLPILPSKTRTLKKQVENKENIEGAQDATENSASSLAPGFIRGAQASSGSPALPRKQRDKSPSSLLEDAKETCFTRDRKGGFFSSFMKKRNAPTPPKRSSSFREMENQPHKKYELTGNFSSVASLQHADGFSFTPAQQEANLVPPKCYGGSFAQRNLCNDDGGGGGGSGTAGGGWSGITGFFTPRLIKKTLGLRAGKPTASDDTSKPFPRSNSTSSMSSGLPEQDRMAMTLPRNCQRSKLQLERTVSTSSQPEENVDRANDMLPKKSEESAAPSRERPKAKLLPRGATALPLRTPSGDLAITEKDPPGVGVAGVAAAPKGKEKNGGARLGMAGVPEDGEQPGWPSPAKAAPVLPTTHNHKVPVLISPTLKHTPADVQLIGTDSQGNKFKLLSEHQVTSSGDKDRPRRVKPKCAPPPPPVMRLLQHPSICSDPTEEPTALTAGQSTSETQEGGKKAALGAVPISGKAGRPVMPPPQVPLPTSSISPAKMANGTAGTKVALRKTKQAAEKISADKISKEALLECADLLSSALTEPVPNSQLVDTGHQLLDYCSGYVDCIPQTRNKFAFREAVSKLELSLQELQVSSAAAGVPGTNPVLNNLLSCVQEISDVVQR

COc1ccc(C(=O)Nc2sc3c(c2C(N)=O)CCCC3)cc1OC
inhibition [1]: 49%
inhibition [2]: -6%
inhibition (Rattus norvegicus): -4%
inhibition [3]: -10%
inhibition [4]: 13%
inhibition [5]: 33%
inhibition [6]: 21%
IC50 [7]: 42 nM
inhibition [8]: 3%
inhibition [9]: 9%
